What was measured:
Format in all cases: functional
Conditions in all cases: read-out: GI
Candida albicans [1] = experiment: Antifungal activity against Candida albicans CAI4 expressing delta-cph1/delta-efg1 gene assessed as growth inhibition at 1 ug/ml by CLSI M27-A3 method
Outline: (§1)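 CLSI M27-A3 broth microdilution in RPMI, read after 48 h. Strains pre-grown 18 h in YEPD at 30°C. Final inoculum 0.5×10^2–2.5×10^3 cells/ml. Two-fold dilutions in RPMI came from a 1600 µg/ml stock in water with 9% DMSO; final DMSO was 0.09%. OD405 read, % inhibition = 100 − (CTW−SCW)/(GCW−SCW). Triplicate on three occasions, mean±SD.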

Candida albicans [2] = experiment: Antifungal activity against Candida albicans 90028 assessed as growth inhibition at 1 ug/ml by CLSI M27-A3 method; outline: as §1
Candida albicans [3] = experiment: Antifungal activity against Candida albicans CAI4 expressing delta-cph1 gene assessed as growth inhibition at 1 ug/ml by CLSI M27-A3 method; outline: as §1
Candida albicans [4] = experiment: Antifungal activity against Candida albicans CAI4 expressing delta-cph1 (CPH1) gene assessed as growth inhibition at 1 ug/ml by CLSI M27-A3 method; outline: as §1
Candida albicans [5] = experiment: Antifungal activity against Candida albicans CAI4 expressing delta-cph1/delta-efg1 (EFG1) gene assessed as growth inhibition at 1 ug/ml by CLSI M27-A3 method; outline: as §1
Candida albicans [6] = experiment: Antifungal activity against Candida albicans CAI4 expressing delta-efg1 gene assessed as growth inhibition at 1 ug/ml by CLSI M27-A3 method
Outline: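 CLSI M27-A3 broth microdilution in RPMI. Final inoculum 0.5×10^2 to 2.5×10^3 cells/ml. Seven two-fold concentrations from 0.25 to 16 µg/ml, with DMSO held at 0.09% (v/v) in all wells. Compound-free growth controls and sterility controls are run for each strain. […] Triplicate on three occasions.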

Candida albicans [7] = experiment: Antifungal activity against Candida albicans CAI4 expressing delta-efg1 (EFG1) gene assessed as growth inhibition at 1 ug/ml by CLSI M27-A3 method; outline: as §1

Measured: inhibition of growth at 1 µg/mL

C[C@@H]1[C@H](O)[C@@H](C)/C=C/C=C/C=C/C=C/C=C/C=C/C=C/[C@H](O[C@@H]2O[C@H](C)[C@@H](O)[C@H](N)[C@@H]2O)C[C@@H]2O[C@](O)(C[C@@H](O)C[C@@H](O)[C@H](O)CC[C@@H](O)C[C@@H](O)CC(=O)O[C@H]1C)C[C@H](O)[C@H]2C(=O)O [AMPHOTERICIN B]
100%: Candida albicans [1] | Candida albicans [2] | Candida albicans [3] | Candida albicans [4] | Candida albicans [5] | Candida albicans [6] | Candida albicans [7]

— ChEMBL document CHEMBL3351861, “New synthetic sulfone derivatives inhibit growth, adhesion and the leucine arylamidase APE2 gene expression of Candida albicans in vitro” (2015)
